PvdQ acylase: blocks Pseudomonas aeruginosa PvdQ acylase activity | purified PvdQ acylase, fluorescence plate reader | inhibition, % at 10 µM | 340,000 tested, 0.063% active | AID 488965; in the data active means inhibition above about 30%, passing the limit was not always enough;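 further: 0% = vehicle neutral wells and 100% = reference inhibitor wells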
VIM-2 inhibitor: inhibitors of Pseudomonas aeruginosa VIM-2 metallo-beta-lactamase | purified VIM-2, nitrocefin hydrolysis, epi-absorbance fluorescence | 290,000 tested, 0.89% active | inhibition, % at 5.6 µM | AID 1527;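 active means inhibition above the mean of all tested compounds plus 3 SD, cutoff set per screening run, cut at about 7.5% in these data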;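 further: red hydrolysis product quenches plate fluorescence so inhibitors raise well fluorescence; 0% = enzyme with DMSO and 100% = DMSO without enzyme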
IMP-1 inh-1: blocks Pseudomonas aeruginosa IMP-1 metallo-beta-lactamase; purified IMP-1, nitrocefin hydrolysis, epi-absorbance fluorescence; inhibition, % at 5.6 µM; 290,000 tested, 0.45% active; AID 1556;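 active means inhibition above the mean plus 3 SD of all compounds in the same screening run, cut at about 4.5% in these data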;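 further: 0% = IMP-1 with DMSO and 100% = DMSO wells lacking enzyme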
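system = purified recombinant IMP-1 beta-lactamase | amount = 0.2 nM IMP-1, as dispensed | medium = HEPES buffer pH 7.1 with ZnSO4 and Brij 35 | times = 25 °C, 15 min preincubation, 25 min reaction | detection = plate fluorescence quenching by hydrolysis product, ex 480/em 530 nm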
PHOSPHO1 inh: PHOSPHO1 (human) inhibition; Q8TCT1; recombinant PHOSPHO1, absorbance phosphatase assay; inhibition, % at 13.3 µM; 290,000 tested, 1.1% active; AID 1565; in the data active means inhibition above about 60%
Target sequence (Q8TCT1 whole entry, looked up): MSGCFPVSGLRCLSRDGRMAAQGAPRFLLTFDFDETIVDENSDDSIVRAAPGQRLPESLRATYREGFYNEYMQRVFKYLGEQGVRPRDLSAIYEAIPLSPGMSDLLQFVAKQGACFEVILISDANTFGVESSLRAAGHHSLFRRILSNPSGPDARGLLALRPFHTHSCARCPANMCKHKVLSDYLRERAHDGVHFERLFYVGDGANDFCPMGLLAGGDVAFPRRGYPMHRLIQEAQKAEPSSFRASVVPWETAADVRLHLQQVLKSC
CR mimetic SO: lowers age-related superoxide in aged yeast cells; superoxide response (% of plate mean), % at 10 µM; S. cerevisiae aged cells, superoxide DHE fluorescence; stronger effect = lower value; 330,000 tested, 0.18% active;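 active means superoxide response under a set limit, about three screen SD below normal, cut at about 65% in these data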;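 further: yeast aged for seven days with compound at 30 °C before DHE staining; 100% = average MFI of all compound-treated wells on the plate with controls excluded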
IMP-1 inh-2: selectivity counter-screen for VIM-2 inhibitors: IMP-1 metallo-beta-lactamase inhibitors; inhibition, % at 5.6 µM; AID 1856; 1,300 tested, under 10 active; shares compounds with VIM-2 inhibitor; purified IMP-1, nitrocefin hydrolysis, epi-absorbance fluorescence; call rule not given here;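 further: 0% = enzyme with vehicle and 100% = vehicle without enzyme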
VIM-2 FRET inh: VIM-2 FRET inhibition, artifact counter-screen. 1,300 tested, 23% active. inhibition, % at 5.6 µM. shares compounds with VIM-2 inhibitor. purified VIM-2, CCF2 FRET substrate hydrolysis;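 active means inhibition above the mean of all tested compounds plus 3 SD, cut at about 19% in these data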;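 further: 0% = VIM-2 plus DMSO and 100% = no enzyme wells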
TEM-1 counter: TEM-1 inhibition, counter-screen for VIM-2 inhibitors. shares compounds with VIM-2 inhibitor. Purified TEM-1, nitrocefin hydrolysis, epi-absorbance fluorescence. inhibition, % at 5.6 µM. 1,300 tested, 3% active. AID 1866;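 active means inhibition above that campaign's mean inhibition plus 3 SD, cut at about 0.46% in these data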;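 further: 0% = TEM-1 with DMSO and 100% = TEM-1 with 100 µM potassium clavulanate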
Target sequence (P62593 whole entry, looked up): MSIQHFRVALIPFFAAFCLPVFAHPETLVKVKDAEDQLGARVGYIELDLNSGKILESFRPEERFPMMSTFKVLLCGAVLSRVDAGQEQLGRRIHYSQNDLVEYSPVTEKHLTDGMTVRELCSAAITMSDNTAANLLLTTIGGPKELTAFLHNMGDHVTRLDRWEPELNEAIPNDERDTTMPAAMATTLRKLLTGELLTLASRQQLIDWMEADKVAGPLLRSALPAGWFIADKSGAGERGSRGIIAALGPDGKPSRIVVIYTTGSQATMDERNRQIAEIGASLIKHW
VIM-2 inh conf: confirmation of P. aeruginosa VIM-2 metallo-beta-lactamase inhibitors. shares compounds with VIM-2 inhibitor. purified VIM-2, nitrocefin hydrolysis, epi-absorbance. inhibition, % at 5.6 µM. 1,300 tested, 96% active;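 active means inhibition of the VIM-2 beta-lactamase enzyme above about 11% from the earlier first-round screen, limit read from the data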;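 further: 0% = VIM-2 with DMSO and 100% = buffer wells without enzyme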
* hit, by the source's call; . = no result given. Only some compounds are listed: those with a hit (about 2.2% of all), similar ones and a draw of the others.

SMILES	PvdQ acylase	VIM-2 inhibitor	IMP-1 inh-1	PHOSPHO1 inh	CR mimetic SO	IMP-1 inh-2	VIM-2 FRET inh	TEM-1 counter	VIM-2 inh conf
O=C(NN=C1CCCCCCC1)c1ccc(F)cc1	-7	-2	-2	-4	89	.	.	.	.
CCn1c(-c2nn(-c3ccccc3)ccc2=O)n[nH]c1=S	-6	18*	-1	-1	81	-3	34*	-6	23*
COc1ccc(C=O)c2[nH]c3c(Cl)ncnc3c12	-15	16*	-4	23	.	-3	-7	-5	24*
O=C(COc1ccc2c3c(c(=O)oc2c1)CCC3)NCc1ccccn1	-12	17*	1	53	100	-3	-1	-7	23*
O=C(COc1ccccc1Cl)NC(=S)Nc1ccccc1N1CCCC1	-8	18*	-1	-20	81	-2	20*	-6	5
Cc1ccc(SCC(=O)OCC(=O)N(CCC#N)c2ccccc2)cc1	-6	.	.	.	97	.	.	.	.
CCN(CC)C(=O)c1cc2c(=O)n3ccccc3nc2s1	-24	3	-4	-2	102	.	.	.	.
CC1CCCN(C(=O)COC(=O)C2=COCCO2)C1 (configuration not stated)	-16	.	.	.	91	.	.	.	.
COc1ccc(/C=N/NC(=O)c2cnccn2)c(OC)c1OC	6	-1	-1	25	84	.	.	.	.
Cc1c(OCC(=O)NCc2ccccn2)ccc2c3c(c(=O)oc12)CCCC3	-14	17*	-1	29	86	-2	-3	-18	26*
O=C1c2ccccc2-c2ncnc3cccc1c23	.	-2	-5	.	.	.	.	.	.
CC1CCCCC1NC(=O)COC(=O)COc1ccccc1F (configuration not stated)	-1	.	.	.	120	.	.	.	.
COc1ccc(S(=O)(=O)N2CCC(O)(c3ccc(Cl)cc3)CC2)cc1	-10	-3	-4	5	92	.	.	.	.
CCc1cc(Cn2nc(-c3ccccc3)cc2C(=O)NCc2cccc(Br)c2)on1	-14	.	.	.	108	.	.	.	.
OC(CN1CCCC1)Cn1ccc2ccccc21 (configuration not stated)	-12	-2	-2	.	86	.	.	.	.
CCn1c(-c2nn(-c3ccc(C)cc3)ccc2=O)n[nH]c1=S	9	14*	-3	-32	101	-3	33*	-7	22*
CCn1c(SCC(N)=O)nnc1-c1cc2c(C)nn(-c3ccccc3)c2s1	-13	15*	-5	39	106	-3	9	-6	27*
O=C(O)c1ncsc1-c1ccccc1	-10	13*	-3	4	94	-2	24*	-1	16*
COc1ccc2c3c(cccc13)OC2=O	-1	-1	-4	47	102	.	.	.	.
CN(C)CCCSc1nc(-c2ccccc2)nc2c1CCC2	-23	35*	1	12	161	-2	3	-7	57*
Cc1c(OC(C)C(=O)NCCCn2ccnc2)ccc2c3c(c(=O)oc12)CCC3 (configuration not stated)	-9	49*	-3	40	87	-2	-3	-8	64*
O=C(COC(=O)/C=C/c1cccc(Br)c1)NC1CCCC1	-1	.	.	.	94	.	.	.	.
CC12CCCCC1N(O)C(=O)C(=O)N2O (configuration not stated)	-12	20*	-1	-2	90	-3	34*	-5	19*
Cc1cccc(N2C(=O)/C(=C/c3cccnc3)SC2=S)c1	-3	0	0	16	75	.	.	.	.
CCn1c(SCC(=O)Nc2cc(C(C)(C)C)nn2-c2ccccc2)nnc1-c1cccs1	6	-2	0	-5	118	.	.	.	.
SMILES	PvdQ acylase	VIM-2 inhibitor	IMP-1 inh-1	PHOSPHO1 inh	CR mimetic SO	IMP-1 inh-2	VIM-2 FRET inh	TEM-1 counter	VIM-2 inh conf
Cc1cc(C)cc(Nc2c3c(nc4ncnn24)CCC3)c1	-4	32*	-3	41	82	-2	0	-6	48*
COc1cc(OC)cc(C(=O)N[C@H](C(=O)NC2CCCc3ccccc32)C(C)C)c1 (some centres not stated)	-8	.	.	.	102	.	.	.	.
CCOC(=O)CC1C(=O)NCCN1C(=O)c1cc2c(=O)n3cccc(C)c3nc2s1 (configuration not stated)	-1	14*	-5	17	99	-3	-6	-3	26*
CCCCSc1ncnc2c1ncn2C1CCCCO1 (configuration not stated)	4	.	.	.	.	.	.	.	.
CCc1nc(NCCCn2ccnc2)c2oc3ccccc3c2n1	-3	67*	-1	-4	101	-2	-4	-7	79*
N#Cc1nc(-c2ccco2)oc1NCCCn1ccnc1	-7	26*	-4	-3	98	-3	-6	-6	44*
CCCCn1c(-c2nn(C)cc2Cl)n[nH]c1=S	-15	39*	-2	8	92	-2	66*	-8	48*
Cc1ccc(-c2cn3c(=S)[nH]nc3s2)cc1	-12	45*	-4	68*	97	-4	69*	-6	54*
CC(COc1cccc2ccccc12)CN1CCN(C)CC1 (configuration not stated)	-6	22*	-2	-47	96	-2	2	-6	48*
Cc1ccccc1C(=O)NC(=S)Nc1ccccc1N1CCCC1	-2	15*	-4	8	92	-3	9	-8	5
CN1C(=O)/C(=C\c2ccccc2F)Sc2ccc(C(=O)NC3CCN(Cc4ccccc4)CC3)cc21	-6	2	0	32	101	.	.	.	.
Cc1ccc2[nH]c(C)c(/C=N/Nc3nc4ccccc4s3)c2c1	1	-1	-1	23	94	.	.	.	.
CNCc1cc(Br)c(OCC(=O)Nc2ccccc2OC)c(OC)c1	-10	13*	-2	-18	139	-4	1	-4	27*

High-throughput results (PubChem BioAssay)
